# Calls of active or inactive are those of the source.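 Rule for the calls, unless noted: active = viability at or below 10% of carrier control in both of two separate runs; inconclusive = viability at or below 10% in only one of the two runs; inactive = the rest.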
# Experiments:
# [1] = Her2 expression decrease, cell viability multiplex – SKBR3 breast tumor cells, AlphaScreen, ATP viability, primary screen (AID 461;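 active = Her2 level under about 52% in both replicate screens, with viability over 70% of control, limit read from the data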;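 for Her2 level: lower value means less Her2 protein in the cells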;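 for viability: percent of carrier control wells set as 100% viability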); conditions: SKBR3 Her2 protein level, 18-24 h, measured here: SKBR3 viability, ATP luminescence, at 10 µM
# [2] = molecular target: Receptor tyrosine-protein kinase erbB-2 (Homo sapiens) (UniProt P04626); experiment: as above; conditions: 18-24 h, at 10 µM, stronger effect = lower value
# [3] = reduced viability of SK-BR-3 breast cancer cells – cell-based, 24 h, human, pilot screen (AID 572); conditions: SK-BR-3 viability, CellTiter-Glo luminescence, at 10 µM, stronger effect = lower value;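 note: compound exposure lasted between 18 and 24 h rather than exactly 24 h; 100% = carrier-treated control wells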
# [4] = HUVEC growth inhibition – cell-based, human, primary screen (AID 575;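 active = viability at or below 30% in both replicate assays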;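 note: 100% = median of untreated cell wells with 0.1% DMSO on each plate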); conditions: HUVEC proliferation, CellTiter-Glo luminescence, 72 h; at 10 µM; stronger effect = lower value
# How it was run: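 Material: primary human umbilical vein endothelial cells / Schedule: 72 h exposure, 37 °C, 5% CO2, 30 min RT equilibration / Signal: ATP-based CellTiter-Glo luminescent read / Read-out basis: percent of median DMSO-control luminescence / Control set: 32 DMSO-only cell-control wells (high), 32 MePR drug-control wells (low) per plate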
# [5] = H69AR cell proliferation blockers – human, duplicate replicates, primary screen (AID 580;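 active = viability at or under a set limit in both replicates, limit being median viability minus 3 SD, cut at about 48% in these data, passing the limit was not always enough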;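 note: 100% = mean luminescence of untreated wells and 0% = no signal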); conditions: H69AR lung tumor cells viability, ATP luminescence, 72 h; at 10 µM; stronger effect = lower value
# [6] = MRP1 drug-resistance reversers in H69AR cells – cell-based, doxorubicin co-treatment, pilot screen (AID 601;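 active = viability loss from added drug above about 55%, and viability with drug at most 40%, in both replicates, limit read from the data, passing the limit was not always enough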); conditions: CellTiter-Glo, 72 h, at 10 µM; for differential viability (reversal): stronger effect = higher value
# [7] = yeast transport mutant growth inhibition pilot in 384-well plates, post-Golgi transport modulator project (AID 636; in the data active = inhibition above about 31%); conditions: absorbance 615 nm, about 18 h, stronger effect = higher value
# [8] = growth suppression of yeast trafficking mutant, preliminary HTS, modulators of trafficking downstream of Golgi apparatus project, 1536-format plate, OD 615 nm (AID 637; in the data active = inhibition above about 30%); conditions: yeast transport mutant growth, absorbance 615 nm, 18 h; stronger effect = higher value
# [9] = H69AR cells + 2 uM doxorubicin, measured here: viability with 2 uM doxorubicin, stronger effect = lower value
# [10] = H69AR cells, compound alone cytotoxicity
# Sequence of Receptor tyrosine-protein kinase erbB-2 (Homo sapiens) (P04626 whole entry, looked up): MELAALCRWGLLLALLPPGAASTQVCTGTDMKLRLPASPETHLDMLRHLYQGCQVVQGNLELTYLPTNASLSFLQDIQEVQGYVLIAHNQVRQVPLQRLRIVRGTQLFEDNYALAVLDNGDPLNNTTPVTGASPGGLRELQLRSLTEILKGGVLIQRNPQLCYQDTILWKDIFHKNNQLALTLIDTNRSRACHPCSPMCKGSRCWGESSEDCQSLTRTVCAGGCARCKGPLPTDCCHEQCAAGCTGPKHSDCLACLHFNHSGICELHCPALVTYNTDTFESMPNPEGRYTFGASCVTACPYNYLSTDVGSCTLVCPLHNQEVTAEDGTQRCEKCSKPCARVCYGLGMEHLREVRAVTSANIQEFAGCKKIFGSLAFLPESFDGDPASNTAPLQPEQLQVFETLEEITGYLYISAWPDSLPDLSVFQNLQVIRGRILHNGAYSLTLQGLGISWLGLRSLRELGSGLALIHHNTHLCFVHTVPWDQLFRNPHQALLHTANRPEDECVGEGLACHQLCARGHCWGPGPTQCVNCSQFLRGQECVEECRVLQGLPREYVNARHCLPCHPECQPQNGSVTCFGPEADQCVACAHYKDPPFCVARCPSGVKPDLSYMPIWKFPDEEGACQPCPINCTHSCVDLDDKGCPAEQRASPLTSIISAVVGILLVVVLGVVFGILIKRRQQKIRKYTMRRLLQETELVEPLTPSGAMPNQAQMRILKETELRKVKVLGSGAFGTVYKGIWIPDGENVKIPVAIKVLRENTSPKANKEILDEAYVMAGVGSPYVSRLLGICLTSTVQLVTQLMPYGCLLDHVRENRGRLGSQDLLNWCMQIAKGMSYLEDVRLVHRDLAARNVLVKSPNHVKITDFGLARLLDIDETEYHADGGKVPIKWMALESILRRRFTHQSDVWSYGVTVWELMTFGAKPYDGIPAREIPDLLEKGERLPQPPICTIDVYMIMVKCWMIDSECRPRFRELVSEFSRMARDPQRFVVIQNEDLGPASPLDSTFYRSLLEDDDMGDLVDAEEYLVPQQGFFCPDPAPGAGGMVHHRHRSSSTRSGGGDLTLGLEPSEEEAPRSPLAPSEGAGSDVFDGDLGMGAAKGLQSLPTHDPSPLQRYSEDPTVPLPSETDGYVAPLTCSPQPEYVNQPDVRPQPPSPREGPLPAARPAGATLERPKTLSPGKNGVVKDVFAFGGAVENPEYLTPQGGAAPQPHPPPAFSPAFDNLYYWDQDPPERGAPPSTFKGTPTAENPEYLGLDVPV
smiles,measurement,setting,value
CCn1c(=O)c(C(=O)NCCc2ccccc2)c(O)c2ccccc21,viability,[1],99%
same,Her2 level,[2],102% (inactive)
same,viability,[3],99% (inactive)
same,viability,[4],58.8% (inactive)
same,viability,[5],61.6% (inactive)
same,differential viability (reversal),[6]; H69AR cells + 2 uM doxorubicin,-26% (inactive)
same,viability,[6]; [9],87.6%
same,viability,[6]; [10],61.6%
same,inhibition,[7],-1.03% (inactive)
same,inhibition,[8],-5.17% (inactive)
O=C(NCc1cccnc1)c1cn(CCc2ccccc2)nn1,viability,[1],99.5%
same,Her2 level,[2],93% (inactive)
same,viability,[3],99.5% (inactive)
same,viability,[4],130% (inactive)
same,viability,[5],109% (inactive)
same,differential viability (reversal),[6]; H69AR cells + 2 uM doxorubicin,20.4% (inactive)
same,viability,[6]; [9],89%
same,viability,[6]; [10],109%
same,inhibition,[7],-5.27% (inactive)
same,inhibition,[8],4.33% (inactive)
Cc1csc2nc(CNC(=O)c3ccco3)cn12,viability,[1],86%
same,Her2 level,[2],102% (inactive)
same,viability,[3],86% (inactive)
same,viability,[4],95.6% (inactive)
same,viability,[5],112% (inactive)
same,differential viability (reversal),[6]; H69AR cells + 2 uM doxorubicin,13.9% (inactive)
same,viability,[6]; [9],98.5%
same,viability,[6]; [10],112%
same,inhibition,[7],-1.2% (inactive)
same,inhibition,[8],-4.35% (inactive)
CCn1c(SC)nc2c(c1=O)SC(C)C2 (stereo not given),viability,[1],111%
same,Her2 level,[2],110% (inactive)
same,viability,[3],111% (inactive)
same,viability,[4],113% (inactive)
same,viability,[5],98.4% (inactive)
same,differential viability (reversal),[6]; H69AR cells + 2 uM doxorubicin,17.2% (inactive)
same,viability,[6]; [9],81.2%
same,viability,[6]; [10],98.4%
same,inhibition,[7],-4.67% (inactive)
same,inhibition,[8],1.8% (inactive)
CCOc1cc(C(=O)NCC2CCCO2)cc(OCC)c1OCC (stereo not given),viability,[1],100%
same,Her2 level,[2],110% (inactive)
same,viability,[3],100% (inactive)
same,viability,[4],119% (inactive)
same,viability,[5],102% (inactive)
same,differential viability (reversal),[6]; H69AR cells + 2 uM doxorubicin,10% (inactive)
same,viability,[6]; [9],92.2%
same,viability,[6]; [10],102%
same,inhibition,[7],-4.86% (inactive)
same,inhibition,[8],-5.33% (inactive)
O=C(O)c1oc2ccccc2c1-n1cccc1,viability,[1],102%
same,Her2 level,[2],86.5% (inactive)
same,viability,[3],102% (inactive)
same,viability,[4],102% (inactive)
same,viability,[5],96.8% (inactive)
same,differential viability (reversal),[6]; H69AR cells + 2 uM doxorubicin,-0.995% (inactive)
same,viability,[6]; [9],97.8%
same,viability,[6]; [10],96.8%
same,inhibition,[7],-4.8% (inactive)
same,inhibition,[8],0.16% (inactive)
O=C(CCc1ccccc1)Nc1ccncc1,viability,[1],110%
same,Her2 level,[2],119% (inactive)
same,viability,[3],110% (inactive)
same,viability,[4],103% (inactive)
same,viability,[5],97.8% (inactive)
same,differential viability (reversal),[6]; H69AR cells + 2 uM doxorubicin,5.17% (inactive)
same,viability,[6]; [9],92.6%
same,viability,[6]; [10],97.8%
same,inhibition,[7],0.65% (inactive)
same,inhibition,[8],-5.33% (inactive)
CCOC(=O)c1sc(=NC(=O)c2ccc(OC)c(OC)c2)n(C)c1C,viability,[1],121%
same,Her2 level,[2],84% (inactive)
same,viability,[3],121% (inactive)
same,viability,[4],108% (inactive)
same,viability,[5],65% (inactive)
same,differential viability (reversal),[6]; H69AR cells + 2 uM doxorubicin,-6.65% (inactive)
same,viability,[6]; [9],71.7%
same,viability,[6]; [10],65%
same,inhibition,[7],-5.06% (inactive)
same,inhibition,[8],-0.16% (inactive)
CCCn1c(O)c(CN2CCCC(C)C2)c(C)c(C#N)c1=O (stereo not given),viability,[1],102%
same,Her2 level,[2],87.5% (inactive)
same,viability,[3],102% (inactive)
same,viability,[4],86.8% (inactive)
same,viability,[5],107% (inactive)
same,differential viability (reversal),[6]; H69AR cells + 2 uM doxorubicin,15.3% (inactive)
same,viability,[6]; [9],92.2%
same,viability,[6]; [10],107%
same,inhibition,[7],-5.87% (inactive)
same,inhibition,[8],5.32% (inactive)
Cc1cc(C)n(-c2nc3nonc3nc2-n2nc(C)cc2C)n1,viability,[1],91.5%
same,Her2 level,[2],83% (inactive)
same,viability,[3],91.5% (inactive)
same,viability,[4],83.3% (inactive)
same,viability,[5],105% (inactive)
same,differential viability (reversal),[6]; H69AR cells + 2 uM doxorubicin,14.7% (inactive)
same,viability,[6]; [9],90.3%
same,viability,[6]; [10],105%
same,inhibition,[7],-2.5% (inactive)
same,inhibition,[8],-3.17% (inactive)
CCOC(=O)CC12CN3CN(C1)CC(CC(=O)OCC)(C3)C2=O,viability,[1],94%
same,Her2 level,[2],86% (inactive)
same,viability,[3],94% (inactive)
same,viability,[4],89.1% (inactive)
same,viability,[5],98.3% (inactive)
same,differential viability (reversal),[6]; H69AR cells + 2 uM doxorubicin,3.54% (inactive)
same,viability,[6]; [9],94.7%
same,viability,[6]; [10],98.3%
same,inhibition,[7],-5.95% (inactive)
same,inhibition,[8],0.49% (inactive)
OCCNCCCCOc1ccccc1F,viability,[1],84.5%
same,Her2 level,[2],128% (inactive)
same,viability,[3],84.5% (inactive)
same,viability,[4],111% (inactive)
same,viability,[5],102% (inactive)
same,differential viability (reversal),[6]; H69AR cells + 2 uM doxorubicin,8.07% (inactive)
same,viability,[6]; [9],94.3%
same,viability,[6]; [10],102%
same,inhibition,[7],2.69% (inactive)
same,inhibition,[8],-8.17% (inactive)
COc1ccc(-c2noc(-c3ccccc3C(=O)NCc3ccco3)n2)cc1,viability,[1],93%
same,Her2 level,[2],104% (inactive)
same,viability,[3],93% (inactive)
same,viability,[4],107% (inactive)
same,viability,[5],82.8% (inactive)
same,differential viability (reversal),[6]; H69AR cells + 2 uM doxorubicin,-12.1% (inactive)
same,viability,[6]; [9],94.9%
same,viability,[6]; [10],82.8%
same,inhibition,[7],-3.12% (inactive)
same,inhibition,[8],-5.24% (inactive)
O=C(CSc1nc(-c2ccccc2)cs1)NCc1ccco1,viability,[1],100%
same,Her2 level,[2],102% (inactive)
same,viability,[3],100% (inactive)
same,viability,[4],103% (inactive)
same,viability,[5],94.8% (inactive)
same,differential viability (reversal),[6]; H69AR cells + 2 uM doxorubicin,1.79% (inactive)
same,viability,[6]; [9],93%
same,viability,[6]; [10],94.8%
same,inhibition,[7],-6.08% (inactive)
same,inhibition,[8],-9.18% (inactive)
CCOC(=O)N1CCC(N2C(=O)c3ccc(C(=O)NCc4ccco4)cc3C2=O)CC1,viability,[1],95.5%
same,Her2 level,[2],94% (inactive)
same,viability,[3],95.5% (inactive)
same,viability,[4],79.6% (inactive)
same,viability,[5],85.9% (inactive)
same,differential viability (reversal),[6]; H69AR cells + 2 uM doxorubicin,4.97% (inactive)
same,viability,[6]; [9],81%
same,viability,[6]; [10],85.9%
same,inhibition,[7],0% (inactive)
same,inhibition,[8],-0.17% (inactive)
Fc1ccc(-n2c(Cc3ccccc3)nnc2SCc2nc(-c3cccs3)no2)cc1,viability,[1],99.5%
same,Her2 level,[2],92.5% (inactive)
same,viability,[3],99.5% (inactive)
same,viability,[4],73.1% (inactive)
same,viability,[5],94.1% (inactive)
same,differential viability (reversal),[6]; H69AR cells + 2 uM doxorubicin,17.9% (inactive)
same,viability,[6]; [9],76.2%
same,viability,[6]; [10],94.1%
same,inhibition,[7],-3.73% (inactive)
same,inhibition,[8],-0.98% (inactive)

# From PubChem BioAssay
